Published values pooled from the literature.
Protocols differ between the studies behind these lines.
LRRK2 G2019S: Leucine-rich repeat serine/threonine-protein kinase 2 (LRRK2, Homo sapiens, UniProt Q5S007, G2019S)
LRRK2: Leucine-rich repeat serine/threonine-protein kinase 2 (LRRK2, Homo sapiens, UniProt Q5S007)

N[C@@H]1CCN(c2nccc(-c3cnn4ncccc34)n2)C1
remaining binding (LRRK2 G2019S; binding; 1 µM): 100%

O=C(Nc1cnn(-c2csc(C(=O)NC3COC3)c2)c1)Nc1c(F)cccc1Cl
remaining activity (LRRK2; enzyme activity, inhibitor; 5 µM): 91.3%

Cc1ccc(NC(=O)c2ccc(C)c(C(F)(F)F)c2)cc1C#Cc1nn(C2CCC(O)CC2)c2ncnc(N)c12 (stereo not shown)
remaining signal (LRRK2; cell-free assay; 10 µM): 15%

Cc1cnn2ncc(-c3ccnc(N(C)C)n3)c2c1
remaining binding (LRRK2; binding; 1 µM): 47%

CCN(CC)CCNC(=O)c1c(C)[nH]c(/C=C2\C(=O)Nc3ccc(F)cc32)c1C
remaining signal (LRRK2; cell-free assay; 0.5 µM): 3.34%

COc1ccnn2ncc(-c3ccnc(N(C)C)n3)c12
remaining binding (LRRK2; binding; 1 µM): 56%

Nc1c(C(=O)NCc2ccc(C(=O)NCCCC3CCCCC3)cc2)cnn1-c1ccccc1
remaining binding (LRRK2; binding, competition with immobilised ligand; 1 µM): 39%

CN(C)c1ncc(F)c(-c2cnn3ncccc23)n1
remaining binding (LRRK2; binding; 1 µM): 50%

CN(C)C(=O)Cn1cc(-c2nc(C3(c4ccc(-c5cnc(N)nc5)cc4)CC3)no2)cn1
remaining binding (LRRK2; cell-free assay, competition with immobilised ligand; 1 µM): 100%

Cc1ccc(C(=O)Nc2ccc(CN3CCN(C)CC3)c(C(F)(F)F)c2)cc1C#Cc1cnc2cccnn12
remaining activity (LRRK2 G2019S; enzyme activity, inhibitor; 23.5 nM): 99%

CN([C@@H]1CCc2c(CC(=O)O)c3cc(S(C)(=O)=O)ccc3n2C1)S(=O)(=O)c1ccc(F)cc1
remaining binding (LRRK2; cell-free assay, competition with immobilised ligand; 1 µM): 100%

Nc1ncnc2occ(-c3ccc(NC(=O)Nc4cc(C(F)(F)F)ccc4F)cc3)c12
remaining signal (LRRK2 G2019S; cell-free assay, inhibitor; 20 µM): 12%

CN(C)C1CCN(CC#Cc2nn(C3CCCC3)c3nc(NCc4ccccc4)ncc23)C1 (stereo not shown)
inhibition (LRRK2; enzyme activity, inhibitor, FRET; 0.1 µM): -1%

C[C@@H]1CCN(c2nccc(-c3cnn4ncccc34)n2)C1
remaining binding (LRRK2; binding; 1 µM): 59%

O=C1NC(=O)c2cc(Nc3ccc(F)cc3)c(Nc3ccc(F)cc3)cc21
remaining signal (LRRK2; cell-free assay; 0.5 µM): 99.8%

COCCOc1nc(-c2ccc(Cl)nc2)nc2c1CN(C(=O)c1ncn3ccccc13)CC2
remaining binding (LRRK2; cell-free assay, competition with immobilised ligand; 0.1 µM): 100%

Cc1cnc(NC2CCOCC2)nc1-n1cnc(C(=O)NC(CN)c2cc(F)cc(Cl)c2)c1 (stereo not shown)
remaining activity (LRRK2; enzyme activity, inhibitor, radiometric; 1 µM): 95%

Cc1c(C(=O)O)cc(-c2ccc(C3CCNCC3)cc2)c2ccc(-c3ccc(C(F)(F)F)cc3)cc12
remaining binding (LRRK2 G2019S; binding, competition with immobilised ligand; 1 µM): 100%

COc1cc(-c2cc(-c3ccc(N4CCNCC4)cc3)cnc2N)cc(OC)c1OC
inhibition (LRRK2; enzyme activity, inhibitor; 1 µM): 33%

COc1cc(-c2cn(C3CCc4c(F)cccc4N(CC(F)(F)F)C3=O)nn2)ccc1-n1cnc(C)c1 (stereo not shown)
remaining binding (LRRK2 G2019S; cell-free assay, competition with immobilised ligand; 1 µM): 100%

CC(C)(C)c1nc2c(s1)c1nc(N)ncc1c1ccc(NS(=O)(=O)c3c(F)cccc3F)c(F)c12
remaining activity (LRRK2; enzyme activity, inhibitor, radiometric; 1 µM): 93%

O=C(O)c1cc(-c2ccc(C3CCNCC3)cc2)c2ccc(-c3ccc(C(F)(F)F)cc3)cc2c1
remaining binding (LRRK2; cell-free assay, competition with immobilised ligand; 1 µM): 100%

O=C(Nc1cnn(-c2csc(C(=O)NC3COC3)c2)c1)Nc1ccccc1Cl
remaining activity (LRRK2; enzyme activity, inhibitor; 5 µM): 88.2%

Cc1ccc(NC(=O)c2ccc(CN3CCN(C)CC3)cc2)cc1Nc1nc(-c2cccnc2)cs1
remaining signal (LRRK2; cell-free assay; 0.5 µM): 107%

O=C(O)[C@@H]1[C@@H](Cn2nnc3ccccc3c2=O)CC[C@H]1C(=O)c1ccc(OCCC2CCOCC2)cc1
remaining binding (LRRK2 G2019S; cell-free assay, competition with immobilised ligand; 1 µM): 100%
